Data on 2 compounds can be found in PMC7051832 (ACS chemical biology, 2019).

Experiment [1] has as its target E. coli dihydrofolate reductase (ecDHFR) (Escherichia coli, UniProt P0ABQ4). The experiment in a line: NMR 15N-HSQC titration of model fragments binding to ecDHFR. In a few lines:
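15N-ecDHFR at 100 μM, in bulk buffer (20 mM Tris pH 8.5, 100 mM NaCl, 10 mM DTT, 0.02% azide) or in reverse micelles (52.5 mM 10MAG, 18 mM LDAO, 4.5 mM DTAB, hexanol, pentane; W0 15; 5 mM in water core). Titrated with fragment. 15N-HSQC at 25 °C, 1024 × 64 complex points, 32 scans. Chemical shift perturbations fitted for Kd; error from fitting.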

Experiment [2] deals with interleukin-1β (IL-1β) (Homo sapiens, UniProt P01584). Kind of experiment: Reverse micelle. The experiment is classed as binding. To be noted: RM encapsulated IL-1β.
Chain of interleukin-1β (IL-1β) (P01584 117-269): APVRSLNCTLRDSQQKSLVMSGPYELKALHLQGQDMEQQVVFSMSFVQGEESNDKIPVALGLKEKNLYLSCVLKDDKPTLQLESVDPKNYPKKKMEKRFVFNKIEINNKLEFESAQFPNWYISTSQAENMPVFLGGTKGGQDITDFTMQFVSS

Chain of E. coli dihydrofolate reductase (ecDHFR) (P0ABQ4 whole entry, the tested form may be a part): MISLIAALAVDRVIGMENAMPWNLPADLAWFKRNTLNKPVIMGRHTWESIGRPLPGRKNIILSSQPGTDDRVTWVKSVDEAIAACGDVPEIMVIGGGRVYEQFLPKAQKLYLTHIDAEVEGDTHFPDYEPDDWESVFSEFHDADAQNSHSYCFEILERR

Turning to `NC(=O)c1ccc[n+]([C@@H]2O[C@H](COP(=O)([O-])OP(=O)(O)OC[C@H]3O[C@@H](n4cnc5c(N)ncnc54)[C@H](OP(=O)(O)O)[C@@H]3O)[C@@H](O)[C@H]2O)c1` [NADP^+], the affinity in experiment [1] (binding to ecDHFR, natural cofactor, NMR titration), expressed as Kd, was 9 ± 2 µM. Also, in experiment [1] (same absolute amounts of protein and ligand, both bulk and RM samples), the “degree of saturation of the protein” value was “saturated the enzyme in both bulk and RM samples”.

In the case of `OCc1ccc2nccn2c1` [imidazo[1,2-a]pyridine-6-ylmethanol], the “binding sites on the protein surface” value in experiment [2] is “bound to multiple sites on the protein surface”.
